This is an account of results in ChEMBL document CHEMBL4411287, “Discovery and optimization of a series of 3-substituted indazole derivatives as multi-target kinase inhibitors for the treatment of lung squamous cell carcinoma” (Eur J Med Chem, 2019).

pIC50: −log10 of the molar value.

Assay [1] has as its target T1, Discoidin domain-containing receptor 2 (Homo sapiens, UniProt Q16832).
T1 sequence (Q16832 whole entry): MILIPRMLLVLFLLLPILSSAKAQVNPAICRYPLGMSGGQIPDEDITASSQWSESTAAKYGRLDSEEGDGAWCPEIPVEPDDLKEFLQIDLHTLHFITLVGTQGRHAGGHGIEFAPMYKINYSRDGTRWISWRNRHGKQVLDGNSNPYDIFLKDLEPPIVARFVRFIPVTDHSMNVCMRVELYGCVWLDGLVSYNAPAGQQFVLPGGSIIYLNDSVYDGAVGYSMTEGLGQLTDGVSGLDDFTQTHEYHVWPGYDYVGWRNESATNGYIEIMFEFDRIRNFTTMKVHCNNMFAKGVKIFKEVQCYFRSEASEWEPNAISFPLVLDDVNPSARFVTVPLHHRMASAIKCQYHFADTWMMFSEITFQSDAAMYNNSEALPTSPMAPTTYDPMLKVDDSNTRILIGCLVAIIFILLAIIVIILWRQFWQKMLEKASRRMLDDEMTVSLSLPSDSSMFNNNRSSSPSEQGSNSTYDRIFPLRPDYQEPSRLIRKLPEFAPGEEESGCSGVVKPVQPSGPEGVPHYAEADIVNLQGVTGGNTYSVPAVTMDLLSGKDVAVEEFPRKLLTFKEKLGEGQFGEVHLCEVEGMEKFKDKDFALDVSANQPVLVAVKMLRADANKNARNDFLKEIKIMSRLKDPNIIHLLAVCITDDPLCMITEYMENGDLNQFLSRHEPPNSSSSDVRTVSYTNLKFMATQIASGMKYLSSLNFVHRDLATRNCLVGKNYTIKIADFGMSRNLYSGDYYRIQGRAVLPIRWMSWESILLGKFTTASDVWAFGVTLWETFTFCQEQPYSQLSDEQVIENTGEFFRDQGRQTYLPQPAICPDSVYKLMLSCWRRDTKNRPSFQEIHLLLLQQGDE
Nature of the assay: Inhibition of DDR2 (unknown origin) using poly (Glu, Tyr) 4:1 substrate after 60 mins by ELISA. (In general: In an ELISA, binding on a coated surface is turned into a signal by an enzyme label.)

The target in assay [2] is T2, Discoidin domain-containing receptor 2 (Homo sapiens) (UniProt Q16832).
T2 sequence (whole entry): T1 sequence (Q16832 whole entry)
Nature of the assay: Inhibition of DDR2 (unknown origin) at 100 nM using poly (Glu, Tyr) 4:1 substrate after 60 mins by ELISA relative to control. In a few lines:
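ELISA with purified recombinant DDR2 on poly(Glu,Tyr) 4:1 precoated at 20 µg/mL. 10 µM ATP in HEPES pH 7.4 buffer with MgCl2, MnCl2, Na3VO4 and DTT, 1% DMSO; 60 min at 37 °C. Phosphotyrosine detected by PY99 and HRP anti-mouse IgG with o-phenylenediamine at A490. Inhibition = 1−A490/A490control; two separate experiments.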

A further assay has as its system KG-1. The assay is described as follows: Antiproliferative activity against human KG1 cells after 72 hrs by CCK8 assay. As to conditions: KG-1, 72 h. On the technique in general: Tetrazolium dyes change colour on reduction, which living cells bring about.
The test system of assay [3] is NCI-H2286. The assay is described as follows: Antiproliferative activity against human NCI-H2286 cells after 72 hrs by CCK8 assay. As to conditions: NCI-H2286, 72 h.
The test system of assay [4] is NCI-H2286. The assay is described as follows: Antiproliferative activity against human NCI-H2286 cells at 100 nM after 72 hrs by CCK8 assay relative to control. The class given is functional.

With `Cc1ccc(NC(=O)c2cccc(C(F)(F)F)c2)cc1-c1ccc2cn[nH]c2c1`, in assay [1], the pIC50 (commonly −log10 of the IC50, conventionally taken in molar units) was 8.26.
`Cc1ccc(C(=O)NCc2cccc(N3CCN(C)CC3)c2)cc1-c1ccc2cn[nH]c2c1`: the inhibition (as a rule, how much of the control response was suppressed) in assay [2] was determined as 23.2%.
Same read-out and setting: with `Cc1cc(NC(=O)c2cccc(C(F)(F)F)c2)cc(-c2ccc3cn[nH]c3c2)c1` the figure was 27.4%.
In the case of `O=C(Nc1ccc(Cl)c(-c2ccc3cn[nH]c3c2)c1)c1cccc(C(F)(F)F)c1`, the pIC50 in assay [1] is 8.02.
`Cc1ccc(C(=O)Nc2ccc(N3CCN(C)CC3)cc2)cc1-c1ccc2cn[nH]c2c1` registered an inhibition in assay [2] of 25.8%.
For the molecule `Cc1ccc(C(=O)Nc2cccc(C(F)(F)F)c2)cc1-c1ccc2c(-c3cnn(C4CCOC4)c3)n[nH]c2c1` (centres undefined), the figures for the pIC50 (in assay [1]; with KG-1; in the assay on NCI-H2286 [3]) were 8.21, 6.52 and 7.16, respectively.
For the molecule `Cc1ccc(C(=O)Nc2cccc(C(F)(F)F)c2)cc1-c1ccc2c(-c3cnn(CCN4CCOCC4)c3)n[nH]c2c1`, the pIC50 in assay [1] was 8.59; in the assay on KG-1, 6.94. In the assay with NCI-H2286 [4], this molecule came in with an Activity of 49%.
For `Cc1ccc(C(=O)Nc2cccc(C(F)(F)F)c2)cc1-c1ccc2c(-c3cnn(CC(=O)N(C)C)c3)n[nH]c2c1`, the pIC50 in assay [1] is 8.57; in the assay on KG-1, 6.36; with NCI-H2286 [3], < 6.00.
As for `Cc1ccc(C(=O)Nc2cccc(C(F)(F)F)c2)cc1-c1ccc2c(-c3ccc(CN4CCN(C)CC4)cc3)n[nH]c2c1`, the pIC50 in assay [1] was 8.21; in the assay with KG-1, 6.92. In addition, the Activity in the assay on NCI-H2286 [4] is on record as 13%.
In turn, `Cc1ccc(C(=O)Nc2cc(CN3CCN(CCO)CC3)cc(C(F)(F)F)c2)cc1-c1ccc2cn[nH]c2c1` showed a pIC50 in assay [1] of 8.47.
For the molecule `Cc1ccc(C(=O)Nc2cccc(C(F)(F)F)c2)cc1-c1ccc2c(-c3ccc(N4CCOCC4)cc3)n[nH]c2c1`, the pIC50 was 7.67 in assay [1], 6.25 in the assay on KG-1 and 6.85 in the assay with NCI-H2286 [3].
For `Cc1ccc(C(=O)Nc2cccc(C(F)(F)F)c2)cc1-c1ccc2c(-c3ccc(N4CCC(N5CCOCC5)CC4)cc3)n[nH]c2c1`, the pIC50 in assay [1] is 8.06; with KG-1 it was 6.75.
In assay [2], `Cc1ccc(C(=O)Nc2cccc(N3CCN(C)CC3)c2)cc1-c1ccc2cn[nH]c2c1` displayed an inhibition of 37.3%.
For the molecule `O=C(Nc1ccc(F)c(-c2ccc3cn[nH]c3c2)c1)c1cccc(C(F)(F)F)c1`, the pIC50 in assay [1] was 7.19.
Regarding `CCN1CCN(Cc2cc(NC(=O)c3ccc(C)c(-c4ccc5cn[nH]c5c4)c3)cc(C(F)(F)F)c2)CC1`, the pIC50 in assay [1] is 8.41.
Still for that read-out and setting: then `Cc1ccc(C(=O)NCc2cccc(C(F)(F)F)c2)cc1-c1ccc2cn[nH]c2c1`, with 8.10; and `Cc1ccc(C(=O)Nc2cccc(CN3CCN(C)CC3)c2)cc1-c1ccc2cn[nH]c2c1`, with 7.12.
On the same count and under the same terms, with `Cc1ccc(C(=O)Nc2cccc(C(C)C)c2)cc1-c1ccc2cn[nH]c2c1` the figure was 8.92.
On to `Cc1ccc(-c2ccc3cn[nH]c3c2)cc1NC(=O)c1cccc(C(F)(F)F)c1`, for which the inhibition in assay [2] was found to be 37.3%.
Molecule `Cc1ccc(C(=O)Nc2ccc(CN3CCN(C)CC3)cc2)cc1-c1ccc2cn[nH]c2c1` showed a pIC50 in assay [1] of 8.17.
On the same count and under the same terms, with `Cc1ccc(C(=O)Nc2cccc(C(C)(C)C#N)c2)cc1-c1ccc2cn[nH]c2c1` the figure was 8.57.
`Cc1c(NC(=O)c2cccc(C(F)(F)F)c2)cccc1-c1ccc2cn[nH]c2c1` came in with an inhibition in assay [2] of 41.8%.
`COc1ccc(NC(=O)c2cccc(C(F)(F)F)c2)cc1-c1ccc2cn[nH]c2c1` gave a pIC50 in assay [1] of 7.17.
Still for that read-out and setting: then `Cc1ccc(C(=O)Nc2cc(CN3CCN(C4CCCC4)CC3)cc(C(F)(F)F)c2)cc1-c1ccc2cn[nH]c2c1`, with 8.15.
For `CCn1cc(-c2n[nH]c3cc(-c4cc(C(=O)Nc5cccc(C(F)(F)F)c5)ccc4C)ccc23)cn1`, the pIC50 in assay [1] was 8.59; in the assay with KG-1, 6.59; in the assay on NCI-H2286 [3], 7.70.
The molecule `Cc1ccc(C(=O)Nc2cc(CN3CCN(C)CC3)cc(C(F)(F)F)c2)cc1-c1ccc2cn[nH]c2c1` showed a pIC50 in assay [1] of 8.33.
